In brackets after ≈: the same amount, converted by molar mass.
Tests used:
Trichoderma viride [1] = test: Antifungal activity against Trichoderma viride IAM 5061 after 72 hrs by serial sub-cultivation method; type: functional; settings: IAM 5061, 72 h
Outline: (§1)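 MFC was found by serial sub-cultivation of 2 µl into plates holding 100 µl broth per well, then incubation 72 h at 28 °C. MFC is the lowest concentration with no visible growth, taken as 99.5% killing of the original inoculum. Spore inocula came from malt agar cultures washed with 0.85% saline and 0.1% Tween 80.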

Aspergillus flavus [2] = test: Antifungal activity against Aspergillus flavus ATCC 9643 after 72 hrs by serial sub-cultivation method; type: functional; settings: ATCC 9643, 72 h; outline: as §1
Aspergillus fumigatus [3] = test: Antifungal activity against Aspergillus fumigatus plant isolate after 72 hrs by serial dilution method
Staphylococcus aureus [4] = test: Antibacterial activity against Staphylococcus aureus ATCC 6538 after 24 hrs; type: functional; settings: ATCC 6538, 24 h
Outline: (§2)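 Broth microdilution MIC in 96-well plates. Compounds in LB broth with bacterial inoculum of 1.0 × 10^4 cfu per well, from suspensions adjusted with sterile saline to 1.0 × 10⁵ CFU/ml. Incubated 24 h at […] as printed. MIC taken as the lowest concentration with no visible growth under the binocular microscope. OD at 655 nm also read against blank. Streptomycin and ampicillin as positive controls. Duplicate, repeated three times.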

Bacillus cereus [5] = test: Antibacterial activity against Bacillus cereus clinical isolate after 72 hrs by serial sub-cultivation method; type: functional
Outline: (§3)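 MBC was found by serial sub-cultivation of 2 µl from the MIC wells into plates holding 100 µl broth per well, then incubation for 72 h. MBC is the lowest concentration with no visible growth, i.e. 99.5% killing of the original inoculum. Bacterial inoculum was 1.0 × 10^4 cfu per well in LB broth. Duplicate, repeated three times.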

Aspergillus fumigatus [6] = test: Antifungal activity against Aspergillus fumigatus plant isolate after 72 hrs by serial sub-cultivation method
Aspergillus versicolor [7] = test: Antifungal activity against Aspergillus versicolor ATCC 11730 after 72 hrs by serial dilution method; type: functional; settings: ATCC 11730, 72 h
Outline: (§4)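 Fungi were kept on malt agar at 4 °C and sub-cultured monthly. Spores were washed off the agar with sterile 0.85% saline containing 0.1% Tween 80 (v/v). Modified microdilution in 96-well plates. MIC is the lowest concentration with no visible growth under the binocular microscope. Inoculum checked on malt agar for contamination and validity.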

Salmonella typhimurium [8] = test: Antibacterial activity against Salmonella Typhimurium ATCC 13311 after 72 hrs by serial sub-cultivation method; type: functional, Salmonella enterica subsp. enterica serovar Typhimurium; settings: Salmonella enterica, ATCC 13311, 72 h; outline: as §3
Listeria monocytogenes [9] = test: Antibacterial activity against Listeria monocytogenes NCTC 7973 after 72 hrs by serial sub-cultivation method; type: functional; settings: NCTC 7973, 72 h; outline: as §3
Salmonella typhimurium [10] = test: Antibacterial activity against Salmonella Typhimurium ATCC 13311 after 24 hrs; type: functional, Salmonella enterica subsp. enterica serovar Typhimurium; settings: Salmonella enterica, ATCC 13311, 24 h; outline: as §2
Trichoderma viride [11] = test: Antifungal activity against Trichoderma viride IAM 5061 after 72 hrs by serial dilution method; type: functional; settings: IAM 5061, 72 h; outline: as §4
Penicillium ochrochloron [12] = test: Antifungal activity against Penicillium ochrochloron ATCC 9112 after 72 hrs by serial sub-cultivation method; type: functional; settings: ATCC 9112, 72 h; outline: as §1
Aspergillus niger [13] = test: Antifungal activity against Aspergillus niger ATCC 6275 after 72 hrs by serial dilution method; type: functional; settings: ATCC 6275, 72 h; outline: as §4
Bacillus cereus [14] = test: Antibacterial activity against Bacillus cereus clinical isolate after 24 hrs; type: functional; outline: as §2
Pseudomonas aeruginosa [15] = test: Antibacterial activity against Pseudomonas aeruginosa ATCC 27853 after 24 hrs; type: functional; settings: ATCC 27853, 24 h; outline: as §2
Talaromyces funiculosus [16] = test: Antifungal activity against Penicillium funiculosum ATCC 36839 after 72 hrs by serial sub-cultivation method; type: functional; settings: ATCC 36839, 72 h; outline: as §1
Escherichia coli [17] = test: Antibacterial activity against Escherichia coli ATCC 35210 after 24 hrs; type: functional; settings: ATCC 35210, 24 h; outline: as §2
Aspergillus flavus [18] = test: Antifungal activity against Aspergillus flavus ATCC 9643 after 72 hrs by serial dilution method; type: functional; settings: ATCC 9643, 72 h; outline: as §4
Proteus mirabilis [19] = test: Antibacterial activity against Proteus mirabilis after 72 hrs by serial sub-cultivation method; type: functional; outline: as §3
Proteus mirabilis [20] = test: Antibacterial activity against Proteus mirabilis after 24 hrs; type: functional; outline: as §2
Listeria monocytogenes [21] = test: Antibacterial activity against Listeria monocytogenes NCTC 7973 after 24 hrs; type: functional; settings: NCTC 7973, 24 h; outline: as §2
Fulvia fulva [22] = test: Antifungal activity against Fulvia fulva TK 5318 after 72 hrs by serial sub-cultivation method; type: functional; settings: TK 5318, 72 h; outline: as §1
Micrococcus flavus [23] = test: Antibacterial activity against Micrococcus flavus ATCC 10240 after 24 hrs; type: functional; settings: ATCC 10240, 24 h; outline: as §2
Escherichia coli [24] = test: Antibacterial activity against Escherichia coli ATCC 35210 after 72 hrs by serial sub-cultivation method; type: functional; settings: ATCC 35210, 72 h; outline: as §3
Micrococcus flavus [25] = test: Antibacterial activity against Micrococcus flavus ATCC 10240 after 72 hrs by serial sub-cultivation method; type: functional; settings: ATCC 10240, 72 h; outline: as §3
Talaromyces funiculosus [26] = test: Antifungal activity against Penicillium funiculosum ATCC 36839 after 72 hrs by serial dilution method; type: functional; settings: ATCC 36839, 72 h; outline: as §4
Aspergillus niger [27] = test: Antifungal activity against Aspergillus niger ATCC 6275 after 72 hrs by serial sub-cultivation method; type: functional; settings: ATCC 6275, 72 h; outline: as §1
Pseudomonas aeruginosa [28] = test: Antibacterial activity against Pseudomonas aeruginosa ATCC 27853 after 72 hrs by serial sub-cultivation method; type: functional; settings: ATCC 27853, 72 h; outline: as §3
Aspergillus versicolor [29] = test: Antifungal activity against Aspergillus versicolor ATCC 11730 after 72 hrs by serial sub-cultivation method; type: functional; settings: ATCC 11730, 72 h; outline: as §1
Fulvia fulva [30] = test: Antifungal activity against Fulvia fulva TK 5318 after 72 hrs by serial dilution method; type: functional; settings: TK 5318, 72 h; outline: as §4
Penicillium ochrochloron [31] = test: Antifungal activity against Penicillium ochrochloron ATCC 9112 after 72 hrs by serial dilution method; type: functional; settings: ATCC 9112, 72 h; outline: as §4
Staphylococcus aureus [32] = test: Antibacterial activity against Staphylococcus aureus ATCC 6538 after 72 hrs by serial sub-cultivation method; type: functional; settings: ATCC 6538, 72 h; outline: as §3

MIC (Staphylococcus aureus [4]) [µM] | SMILES | MFC (Trichoderma viride [1]) [µM] | MFC (Aspergillus flavus [2]) [µM] | MIC (Aspergillus fumigatus [3]) [µM] | MBC (Bacillus cereus [5]) [µM] | MFC (Aspergillus fumigatus [6]) [µM] | MIC (Aspergillus versicolor [7]) [µM] | MBC (Salmonella typhimurium [8]) [µM] | MBC (Listeria monocytogenes [9]) [µM] | MIC (Trichoderma viride [11]) [µM] | MFC (Penicillium ochrochloron [12]) [µM] | MIC (Aspergillus niger [13]) [µM] | MFC (Talaromyces funiculosus [16]) [µM] | MIC (Aspergillus flavus [18]) [µM] | MFC (Fulvia fulva [22]) [µM] | MIC (Talaromyces funiculosus [26]) [µM] | MFC (Aspergillus niger [27]) [µM] | MFC (Aspergillus versicolor [29]) [µM] | MIC (Fulvia fulva [30]) [µM] | MIC (Penicillium ochrochloron [31]) [µM] | other results
23.1 (≈ 10.4 µg/mL) | COc1ccc(/C=C2\S/C(=N\c3nc(C45CC6CC(CC(C6)C4)C5)cs3)NC2=O)cc1 | 23.1 (≈ 10.4 µg/mL) | 23.1 (≈ 10.4 µg/mL) | 17.3 (≈ 7.81 µg/mL) | 23.1 (≈ 10.4 µg/mL) | 23.1 (≈ 10.4 µg/mL) | 17.3 (≈ 7.81 µg/mL) | 23.1 (≈ 10.4 µg/mL) | 46.2 (≈ 20.9 µg/mL) | 11.6 (≈ 5.24 µg/mL) | 23.1 (≈ 10.4 µg/mL) | 17.3 (≈ 7.81 µg/mL) | 23.1 (≈ 10.4 µg/mL) | 17.3 (≈ 7.81 µg/mL) | 23.1 (≈ 10.4 µg/mL) | 11.6 (≈ 5.24 µg/mL) | 23.1 (≈ 10.4 µg/mL) | 23.1 (≈ 10.4 µg/mL) | 5.8 (≈ 2.62 µg/mL) | 11.6 (≈ 5.24 µg/mL) | MIC (Salmonella typhimurium [10]): 11.6 µM (≈ 5.24 µg/mL); MIC (Bacillus cereus [14]): 23.1 µM (≈ 10.4 µg/mL); MIC (Pseudomonas aeruginosa [15]): 11.6 µM (≈ 5.24 µg/mL); MIC (Escherichia coli [17]): 11.6 µM (≈ 5.24 µg/mL); MBC (Proteus mirabilis [19]): 69.3 µM (≈ 31.3 µg/mL); MIC (Proteus mirabilis [20]): 46.2 µM (≈ 20.9 µg/mL); MIC (Listeria monocytogenes [21]): 23.1 µM (≈ 10.4 µg/mL); MIC (Micrococcus flavus [23]): 23.1 µM (≈ 10.4 µg/mL); MBC (Escherichia coli [24]): 23.1 µM (≈ 10.4 µg/mL); MBC (Micrococcus flavus [25]): 46.2 µM (≈ 20.9 µg/mL); MBC (Pseudomonas aeruginosa [28]): 23.1 µM (≈ 10.4 µg/mL); MBC (Staphylococcus aureus [32]): 46.2 µM (≈ 20.9 µg/mL)
– | CC(=O)N1CCN(c2ccc(OCC3COC(Cn4ccnc4)(c4ccc(Cl)cc4Cl)O3)cc2)CC1 (stereo unspecified) [KETOCONAZOLE] | 5700 (≈ 3030 µg/mL) | 3800 (≈ 2020 µg/mL) | 380 (≈ 202 µg/mL) | – | 950 (≈ 505 µg/mL) | 380 (≈ 202 µg/mL) | – | – | 4750 (≈ 2520 µg/mL) | 3800 (≈ 2020 µg/mL) | 380 (≈ 202 µg/mL) | 950 (≈ 505 µg/mL) | 2850 (≈ 1510 µg/mL) | 950 (≈ 505 µg/mL) | 380 (≈ 202 µg/mL) | 950 (≈ 505 µg/mL) | 950 (≈ 505 µg/mL) | 380 (≈ 202 µg/mL) | 3800 (≈ 2020 µg/mL) | –
– | c1ccc(-c2ccc(C(c3ccccc3)n3ccnc3)cc2)cc1 (stereo unspecified) [BIFONAZOLE] | 800 (≈ 248 µg/mL) | 640 (≈ 199 µg/mL) | 480 (≈ 149 µg/mL) | – | 640 (≈ 199 µg/mL) | 320 (≈ 99.3 µg/mL) | – | – | 640 (≈ 199 µg/mL) | 640 (≈ 199 µg/mL) | 480 (≈ 149 µg/mL) | 800 (≈ 248 µg/mL) | 480 (≈ 149 µg/mL) | 640 (≈ 199 µg/mL) | 640 (≈ 199 µg/mL) | 640 (≈ 199 µg/mL) | 640 (≈ 199 µg/mL) | 320 (≈ 99.3 µg/mL) | 480 (≈ 149 µg/mL) | –
21.5 (≈ 10 µg/mL) | O=C1N/C(=N/c2nc(C34CC5CC(CC(C5)C3)C4)cs2)S/C1=C\c1cccc([N+](=O)[O-])c1 | 10.8 (≈ 5.04 µg/mL) | 21.5 (≈ 10 µg/mL) | 16.1 (≈ 7.51 µg/mL) | 21.5 (≈ 10 µg/mL) | 21.5 (≈ 10 µg/mL) | 16.1 (≈ 7.51 µg/mL) | 21.5 (≈ 10 µg/mL) | 43 (≈ 20.1 µg/mL) | 5.4 (≈ 2.52 µg/mL) | 21.5 (≈ 10 µg/mL) | 10.8 (≈ 5.04 µg/mL) | 21.5 (≈ 10 µg/mL) | 16.1 (≈ 7.51 µg/mL) | 16.1 (≈ 7.51 µg/mL) | 10.8 (≈ 5.04 µg/mL) | 21.5 (≈ 10 µg/mL) | 21.5 (≈ 10 µg/mL) | 10.8 (≈ 5.04 µg/mL) | 10.8 (≈ 5.04 µg/mL) | MIC (Salmonella typhimurium [10]): 10.8 µM (≈ 5.04 µg/mL); MIC (Bacillus cereus [14]): 16.1 µM (≈ 7.51 µg/mL); MIC (Pseudomonas aeruginosa [15]): 21.5 µM (≈ 10 µg/mL); MIC (Escherichia coli [17]): 21.5 µM (≈ 10 µg/mL); MBC (Proteus mirabilis [19]): 64.5 µM (≈ 30.1 µg/mL); MIC (Proteus mirabilis [20]): 43 µM (≈ 20.1 µg/mL); MIC (Listeria monocytogenes [21]): 21.5 µM (≈ 10 µg/mL); MIC (Micrococcus flavus [23]): 21.5 µM (≈ 10 µg/mL); MBC (Escherichia coli [24]): 21.5 µM (≈ 10 µg/mL); MBC (Micrococcus flavus [25]): 43 µM (≈ 20.1 µg/mL); MBC (Pseudomonas aeruginosa [28]): 43 µM (≈ 20.1 µg/mL); MBC (Staphylococcus aureus [32]): 43 µM (≈ 20.1 µg/mL)

— ChEMBL document CHEMBL1157665, “Novel 4-thiazolidinone derivatives as potential antifungal and antibacterial drugs” (2010)
